Measured values published in ChEMBL document CHEMBL4513216, “Probing the Open Global Health Chemical Diversity Library for Multistage-Active Starting Points for Next-Generation Antimalarials” (ACS Infect Dis, 2020).

Experiment: Toxicity liver stage against HepG2, at 10uM
Format: cell-based
Design: test concentration 10 uM, cell line HepG2-A16-CD81EGFP
Details: human, HepG2-A16-CD81EGFP cells; read-out: INHIBITION
Method in brief: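 Uninfected HepG2-A16-CD81EGFP cells, 3 × 10^3 per well, 1536-well, plated on prespotted compound at 10 μM final, parasite-free screening media added to match infected plates; puromycin 10 μM positive, DMSO 0.5% negative; run in parallel with 48 h PbLuc assay at 37 °C, 5% CO2; viability by CellTiter-Glo luminescence, normalized to controls.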

Row | Structure (SMILES) | cytotoxicity at 10 µM
1 | CC(C)c1ccc(CNC(C)c2ccc(S(C)(=O)=O)cc2)cc1 (stereo unspecified) | 13.9%
2 | COc1ccc(NC(=O)NCC(O)c2ccc(F)cc2F)c(OC)c1 (stereo unspecified) | 2.79%
3 | CCCN1C(=O)[C@@H]2[C@@H](CCN2C(=O)COC)N(Cc2cccs2)C1=O | 0.121%
4 | COCC(=O)N1CCN(C(=O)c2cccs2)C[C@H]1C(=O)OC | -0.655%
5 | CS(=O)(=O)N1CC[C@H](c2nc3ccc(C(F)(F)F)cc3[nH]2)C1 | 0.0915%
6 | Cc1ccc(Cl)cc1NC(=O)Nc1c[nH]c(=O)[nH]c1=O | -7.58%
7 | CCOCCNC(=O)[C@@H]1CCCN1c1nccc(Nc2ccccc2)n1 | 2.66%
8 | CCCC1CN(CC(C)C)C(=O)c2cccnc2O1 (stereo unspecified) | 3.04%
9 | CC(C)(CO)Nc1c(NCc2ccccn2)c(=O)c1=O | 0.122%
10 | COc1ccc(NC(=O)c2nc(C)sc2C)cn1 | -2.52%
11 | COCC(=O)Nc1cnc(N2CCN(c3ccccc3)CC2)nc1 | -9.87%
12 | COc1cc(NC(=O)C2CC(=O)N(c3cccc(F)c3)C2)ncn1 (stereo unspecified) | -1.73%
13 | c1coc(CN2CCC3(CC2)COC(COCC2CCOCC2)C3)c1 (stereo unspecified) | 4.67%
14 | CS(=O)(=O)N1CCCC12CCCN(C(=O)c1ccno1)C2 (stereo unspecified) | -172%
15 | CC(=O)N1CCC2(C1)c1ccccc1S(=O)(=O)N2Cc1ccccc1 (stereo unspecified) | -127%
16 | CC1=Nc2c(c(O)nn2C2CCOCC2)C(c2cccnc2)S1 (stereo unspecified) | 5.11%
17 | O=C(NCCc1nccs1)C(c1ccccc1)n1cnnn1 (stereo unspecified) | 5.28%
18 | CN(C)C(=O)N1CCc2c(CNc3ncccn3)cncc2C1 | -3.55%
19 | COCC1CN(C(=O)CNC(C)=O)Cc2ncnn2C1 (stereo unspecified) | -12.4%
20 | CCCN1CCN(C(=O)CCn2nc(C(F)(F)F)c(Br)c2C)CC1 | -8.71%
21 | O=C(O)c1cnc(N2CCC(O)CC2)nc1COc1cccc(F)c1 | -9.09%
22 | CCN(CC)CCNC(=O)c1nn(CC)cc1Cl | 2.58%
23 | CCc1noc(C2CCCCN2C(=O)c2ccn(C3CCCC3)n2)n1 (stereo unspecified) | 11.8%

Row | Structure (SMILES) | cytotoxicity at 10 µM
24 | CN(C)CCn1nc(C2CCN(S(=O)(=O)N(C)C)C2)c2cccnc21 (stereo unspecified) | -2.15%
25 | O[C@H]1CN(CCCOc2ccccc2F)CC[C@@]12CCCO2 | 3.06%
26 | Nc1ncnc2nc(C3CCN(C(=O)Cc4ccccc4)C3)ccc12 (stereo unspecified) | 2.65%
27 | CN(C)c1nccnc1C1CCN(c2cnccn2)CC1 | 4.58%
28 | Cc1c[nH]c(C2CCCN(Cc3cccc(C(=O)O)c3)C2)n1 (stereo unspecified) | 9.59%
29 | CC(=O)N1CC(C(=O)NCCc2ncc(C)s2)C1 | -1.33%
30 | CC(C)(C)OC(=O)N[C@@H]1C[C@@H](O)CN(C(=O)c2ccc(F)cc2)C[C@H]1O | 2.57%
31 | O=C(CO)N1CCCC(c2cc(C(F)(F)F)[nH]n2)C1 (stereo unspecified) | -5.12%
32 | Cc1cncc(C2CCN(C(=O)CCc3ccnn3C)CC2)n1 | -28.8%
33 | CC(CN1CCCC1=O)NC(=O)Nc1ccccc1Cn1cccn1 (stereo unspecified) | -1.33%
34 | OCCOCCN1CCCC1c1cccc(Cl)c1 (stereo unspecified) | -1.78%
35 | N#Cc1ccc(S(=O)(=O)NC(=O)c2ccc3c(c2)COC3)cc1 | 1.39%
36 | CC(C)c1cc(NC(=O)Cn2ccc(=O)c3ccccc32)[nH]n1 | -146%
37 | COc1ccccc1CNC(=O)C(C)N1CC(n2nc(C)cc2C)C1 (stereo unspecified) | 7.54%
38 | CN(Cc1c(F)cccc1Cl)C(=O)Nc1cnn(CC(N)=O)c1 | -6.39%
39 | Cc1nc(CC(=O)NS(=O)(=O)c2cccc3cnccc23)cs1 | 5.75%
40 | Cc1cc(C)cc(N(CCC#N)C(=O)CN2CCCC2c2cccs2)c1 (stereo unspecified) | -1.61%
41 | c1cc(CCN2CCCC2CN2CCCC2)ccn1 (stereo unspecified) | -2.35%
42 | Cc1ccnn1-c1ccc(C(=O)N2CCN(c3cnccn3)CC2)cc1 | -2.31%
43 | Cc1ccn(-c2ccc(N3CCCN(Cc4ccccc4)CC3)nn2)n1 | 9.31%
44 | O=C(c1cccnc1-n1cncn1)N1CCC(Nc2ccccc2)CC1 | 7.1%
45 | CN(CCc1cccs1)C(=O)Nc1cnn(CC2CCCO2)c1 (stereo unspecified) | -2.66%
46 | Cc1nc(CC(=O)N2CCOC(c3nc(C(C)(C)C)n[nH]3)C2)cs1 (stereo unspecified) | 4.06%

Row | Structure (SMILES) | cytotoxicity at 10 µM
47 | Cc1nccn1-c1cc(CNC(=O)c2ccnc(N(C)C)c2)ccn1 | 2.32%
48 | COc1cccc(CCNC(=O)NC(C)C)c1O | 2.27%
49 | c1ccc(NCc2ccc(Cn3ccnc3)cc2)nc1 | 70.9%
50 | CCC(NC(=O)NCc1cccc(N(C)C)n1)c1ccccc1OC (stereo unspecified) | 29.1%
51 | COCCN1CCN(CC(=O)N(C)Cc2cccc(F)c2)CC1C (stereo unspecified) | -151%
52 | Cc1nnc(N2CCCC2)c(C(N)=O)c1C | 7.19%
53 | CC(CO)CNC(=O)c1cc2cccc(F)c2o1 (stereo unspecified) | 8.13%
54 | NC(=O)CN(C(=O)C1Cc2cc(Cl)ccc2O1)C1CCCC1 (stereo unspecified) | 10.1%
55 | Cc1cc(NC(=O)N(Cc2ccc(C#N)cc2)C(C)C)no1 | -17%
56 | CN(Cc1nnc(C2CC2)n1C)S(=O)(=O)c1ccccc1C#N | 14.9%
57 | CCn1cc(CNC2CCN(c3c(F)cccc3F)C2)cn1 (stereo unspecified) | -2.93%
58 | CCc1nsc(NC2CCOC3(CCCC3)C2)n1 (stereo unspecified) | 13%
59 | CCOc1ccc(C#N)cc1NC(=O)N1CCC(N2CCCC2)C1 (stereo unspecified) | -7.35%
60 | CC(C)c1nnc2n1CCN(C(=O)c1ccc3c(c1)COC3)C2 | -6.22%
61 | O=C(NCCc1nnc2n1CCCCC2)N1CCC2(CCOC2)C1 (stereo unspecified) | 4.18%
62 | CC(C)n1c(C2CCCN(CCS(C)(=O)=O)C2)nc2ccccc21 (stereo unspecified) | -10.4%
63 | NC(=O)C1CCN(Cn2nc(-c3ccc(F)cc3)oc2=O)CC1 | -19.6%
64 | CC(=O)N1C[C@@H]2CN(S(=O)(=O)C3CC3)CCO[C@@H]2C1 | -107%
65 | O=C(O)c1cn(CC2CCCN(c3cnc4ccccc4n3)C2)nn1 (stereo unspecified) | 1.57%
66 | CC(C)NC(=O)[C@@H]1C[C@@H](N)CN1C(=O)CCSCc1ccc(F)cc1 | -3.43%
67 | COc1ccc(CCN2CC(c3nc(CSC)no3)CCC2=O)cc1 (stereo unspecified) | 3.11%
68 | Cc1cccc(CN2CCN(c3nc(CO)cs3)CC2)c1 | -11.6%
69 | Cn1cccc1C(=O)N1CCCn2nc(CCC(=O)NC3CC3)cc2C1 | 5.45%

Row | Structure (SMILES) | cytotoxicity at 10 µM
70 | O=C(Cn1ncc(N2CCCC2)cc1=O)Nc1ccc2nccnc2c1 | 1.83%
71 | Cn1cnnc1SCC(=O)NC1CC(=O)N(CCc2cccc(Cl)c2)C1 (stereo unspecified) | 2.3%
72 | Cc1n[nH]c(C)c1CCN(C)C(=O)c1ccc(CCC(C)(C)O)cc1 | 6.15%
73 | O=C(NCc1cnn2cccnc12)C1CC2(CCNCC2)CN1 (stereo unspecified) | -8.32%
74 | O=C(CCNC(=O)c1ccccc1F)NCCNc1cccnc1 | -7.55%
75 | O=C(c1ccc(Cl)cc1F)N1CCC(Cn2cc(CO)nn2)CC1 | -1.36%
76 | CN1CCN(C[C@@H]2CN(C(=O)CC3CCCCC3)C[C@@H]2CO)CC1 | -8.76%
77 | COCc1ccc(C(=O)N2CCC(c3nccn3CC3CC3)CC2)o1 | -2.81%
78 | CC(C)(C)N1CC(C(=O)N2CCN(CCn3cncn3)CC2)CC1=O (stereo unspecified) | -5.14%
79 | C[C@@H]1CN(S(=O)(=O)N2CCCCCC2)C[C@@]1(O)C1CCC1 | 17.6%
80 | COc1ccc2c(=O)n(CC3CC3)ccc2c1OC | 12.8%
81 | COCCN1CCC(CN(CC2CCCO2)C(=O)CCC(F)(F)F)CC1 (stereo unspecified) | 2.13%
82 | Cc1cc(C)c2ncn(CCC(C)O)c(=O)c2c1 (stereo unspecified) | 2.1%
83 | CC(=O)N1CCC(NCc2cccnc2N(C)Cc2ccccc2)CC1 | -14.1%
84 | CN(CC(=O)N1CCC(Cc2cccc(C(N)=O)c2)C1)C1CCCC1 (stereo unspecified) | -7.92%
85 | CCn1cc(S(=O)(=O)NC2CCCN(CCCc3ccccc3)C2)cn1 (stereo unspecified) | 8.08%
86 | CCn1c(CN(C)C)nnc1C1CCN(Cc2ccccc2)CC1 | -11.6%
87 | Cc1ccc(C(NC(=O)CC2CCN(C(C)C)CC2)C(=O)O)cc1 (stereo unspecified) | -9.99%
88 | CCN(c1ccc(C(=O)N2CCCC2)cc1)S(=O)(=O)CC | -9.75%
89 | CCOC(=O)CCNC(=O)c1nc(OCC)ccc1Cl | -7.6%
90 | NC(=O)c1cnn2c1NCC(CNCCCc1ccccc1)C2 (stereo unspecified) | -9.24%
91 | COCCN1CCN(Cc2cccc(OCC(N)=O)c2)CC1C (stereo unspecified) | 2.43%
92 | CCCn1nc2c(cc1=O)CN(CCCN1CCCC1=O)CC2 | -6.49%

Row | Structure (SMILES) | cytotoxicity at 10 µM
93 | c1cc(CN2CCN(Cc3cscn3)CC2)cs1 | 2.45%
94 | Cc1nc2cc(-c3nccn3C)nn2c(N2CCCC(O)C2)c1C (stereo unspecified) | 2.92%
95 | c1cncc(CNc2cncc(C3CCCN3)n2)c1 (stereo unspecified) | 9.93%
96 | c1cncc(CNCc2cccs2)c1 | 10.1%
97 | NC(=O)CCc1cccc(C2CCNCC2)n1 | -3.28%
98 | O=C(C[C@@H]1COC[C@H]2CN(C(=O)c3ccccn3)C[C@@H]12)N1CCCC1 | -104%
99 | O=C(Cc1ccccc1)N1CCC2(CC1)COCCN2CC1CC1 | -78.5%
100 | CCOC(=O)[C@]12CCCN(Cc3ccco3)C[C@H]1CN(S(C)(=O)=O)C2 | 6.86%
101 | c1cncc(CN2CCc3ncnc(C4CC4)c3CC2)c1 | -129%
102 | CC(=O)N1CCCC2(CCC(=O)N2Cc2cccnc2)C1 (stereo unspecified) | 7.59%
103 | Cc1ccc(CN2CCC[C@]3(C(=O)O)CN(C)C[C@@H]3C2)s1 | -106%
104 | Cc1ccc(CN2C[C@@H]3COC[C@H](NS(C)(=O)=O)[C@@H]3C2)o1 | 0.415%
105 | Clc1ccccc1CN1CCc2nc(C3CCCNC3)ncc2C1 (stereo unspecified) | -19.7%
106 | CN(C)CCN1CCO[C@H]2CN(C(=O)c3ccsc3)C[C@H]21 | 3%
107 | COc1ncccc1C(=O)N1CC[C@]2(C[C@@H](Oc3cccnc3)CO2)C1 | 4.43%
108 | Cc1cccc(CN2CCc3ncnc(C)c3CC2)n1 | -17.4%
109 | COCCN1CCC2(COCc3cnc(-c4ccccc4)nc32)C1 (stereo unspecified) | -111%
110 | O=C(N[C@@H]1CN(Cc2ccccc2)C[C@@H]2CCCO[C@@H]21)C1CC1 | -6.12%
111 | CN(C)C(=O)N1C[C@H]2CC[C@@H](C1)N(C(=O)CCCn1cncn1)C2 | -12.2%
